Consider 17 compounds from ChEMBL document CHEMBL1132538, “Potential multifunctional inhibitors of HIV-1 reverse transcriptase. Novel [AZT]-[TSAO-T] and [d4T]-[TSAO-T] heterodimers modified in the linker and in the dideoxynucleoside region” (J Med Chem, 1999).

Where only a bound is given, the exact number is not on record here.

In assay [1] the test system is MT4. As to the kind of experiment: Inhibition of HIV-2 induced cytopathicity against MT-4 cell. The assay is classed as functional, cell-based. The settings on record: Homo sapiens. An outline of the steps:
(§1)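 HIV-1 or HIV-2 at ~100 CCID50 per mL infecting CEM (4 × 10^5 cells/mL) or MT-4 (3 × 10^5 cells/mL) cells, mixed 1:1 with compound dilutions in microtiter wells. After 4 days, giant cell formation (CEM) or virus-induced cytopathicity (MT-4) scored microscopically.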
On the technique in general: Damage to the host cells serves as the signal in cytopathic effect assays.

The test system of assay [2] is CCRF-CEM. Description: Inhibition of HIV-1 induced cytopathicity against CEM cell. It is filed as functional, cell-based. The settings on record: Homo sapiens. An outline of the steps:
as §1

Another assay concerns MT-4 (human). Description: Cytostatic concentration against MT-4 cell.
The next assay deals with CEM (human). Description: Inhibition of HIV-2 induced cytopathicity against CEM cell.
For assay [3], the system named is CCRF-CEM. As to the kind of experiment: Cytostatic concentration against CEM cell. It is filed as functional. The settings on record: Homo sapiens.
The test system of assay [4] is MT4. Description: Inhibition of HIV-1 induced cytopathicity against MT-4 cell. It is filed as functional, cell-based. The settings on record: Homo sapiens. An outline of the steps:
as §1

Assay [5] relates to MT4. Description: Cytostatic concentration against MT-4 cell. It is filed as functional. The settings on record: Homo sapiens.
Assay [6] relates to CCRF-CEM. Description: Inhibition of HIV-2 induced cytopathicity against CEM cell. It is filed as functional, cell-based. Conditions: Homo sapiens. The gist of the method: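 CEM cells at 4 × 10^5 per mL infected with HIV-2 at ∼100 CCID50 per mL of cell suspension, then mixed 1:1 with serial compound dilutions. Giant cell formation scored microscopically after 4 days.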

In general, EC50 refers to the midpoint of the concentration-response curve. Usually CC50 stands for the concentration that lowers cell viability or growth by half. A higher CC50 goes with better tolerance by the cells. In the case of `Cc1cn([C@@H]2O[C@H](CO[Si](C)(C)C(C)(C)C)C3(OS(=O)(=O)C=C3N)[C@H]2O[Si](C)(C)C(C)(C)C)c(=O)[nH]c1=O` (stereo partly specified), the EC50 in the assay on MT4 [1] is over 6 µM; in the assay on CCRF-CEM [2] it was 0.05 µM; in the assay on CEM (human) it was over 6 µM. Moreover, half-maximal cytotoxicity in the assay on MT-4 (human) (CC50) was put at 12 µM.

As for `Cc1cn([C@@H]2O[C@H](CO[Si](C)(C)C(C)(C)C)[C@@]3(OS(=O)(=O)C=C3N)[C@H]2O[Si](C)(C)C(C)(C)C)c(=O)n(CCCn2c(=O)c(C)cn([C@H]3C[C@H](N=[N+]=[N-])[C@@H](CO)O3)c2=O)c1=O`, the CC50 in the assay with CCRF-CEM [3] and in the assay on MT4 [5] was over 100 µM each time. Besides, the concentration giving a half-maximal response (EC50) in the assay on CCRF-CEM [2] was found to be 0.09 µM; in the assay on MT4 [4], 0.38 µM.

Regarding `COC(=O)C(C)NP(=O)(OC[C@@H]1O[C@H](n2cc(C)c(=O)n(CCCCCCn3c(=O)c(C)cn([C@@H]4O[C@H](CO[Si](C)(C)C(C)(C)C)[C@@]5(OS(=O)(=O)C=C5N)[C@H]4O[Si](C)(C)C(C)(C)C)c3=O)c2=O)C[C@H]1N=[N+]=[N-])Oc1ccccc1` (stereo partly specified), the half-maximal effective concentration (EC50) is over 250 µM in the assay with CCRF-CEM [6], over 250 µM in the assay on MT4 [1] and 1.7 µM in the assay with CCRF-CEM [2]. In addition, the 50% cytotoxic concentration (CC50) in the assay on CCRF-CEM [3] and with MT4 [5] was over 250 µM in each case.

On to `COC(=O)C(C)NP(=O)(OC[C@@H]1O[C@H](n2cc(C)c(=O)n(CCCCCCn3c(=O)c(C)cn([C@@H]4O[C@H](CO[Si](C)(C)C(C)(C)C)[C@@]5(OS(=O)(=O)C=C5N)[C@H]4O[Si](C)(C)C(C)(C)C)c3=O)c2=O)C[C@H]1O)Oc1ccccc1` (stereo partly specified), for which the concentration for a half-maximal effect (EC50) with CCRF-CEM [6] is over 50 µM; with MT4 [1] it was over 50 µM; in the assay on CCRF-CEM [2] it was 0.25 µM; in the assay with MT4 [4] it was 0.93 µM. Besides, the half-maximal cytotoxic concentration (CC50) worked out at 104 µM in the assay with CCRF-CEM [3] and 25 µM in the assay on MT4 [5].

Turning to `Cc1cn([C@@H]2CC(N=[N+]=[N-])[C@H](CO)O2)c(=O)n(CC#CCn2c(=O)c(C)cn([C@@H]3O[C@H](CO[Si](C)(C)C(C)(C)C)[C@@]4(OS(=O)(=O)C=C4N)[C@H]3O[Si](C)(C)C(C)(C)C)c2=O)c1=O` (stereo partly specified), the EC50 was over 50 µM with CCRF-CEM [6], over 250 µM with MT4 [1], 0.23 µM with CCRF-CEM [2] and 1 µM in the assay on MT4 [4]. The figures for the half-maximal cytotoxic concentration (CC50) with CCRF-CEM [3] and with MT4 [5] were over 250 µM and 106 µM, respectively.

Consider `COC(=O)C(C)NP(=O)(OCC1OC(n2cc(C)c(=O)n(CCCCCCBr)c2=O)CC1N=[N+]=[N-])Oc1ccccc1` (stereo unspecified), for which the half-maximal effective concentration (EC50) in the assay on CCRF-CEM [6], in the assay with MT4 [1], in the assay with CCRF-CEM [2] and in the assay with MT4 [4] was over 10 µM in each case. The CC50 in the assay with CCRF-CEM [3] and with MT4 [5] was 22 µM throughout.

Take `COC(=O)C(C)NP(=O)(OCC1OC(n2cc(C)c(=O)n(CCCBr)c2=O)CC1N=[N+]=[N-])Oc1ccccc1` (stereo unspecified): the concentration for a half-maximal effect (EC50) in the assay on CCRF-CEM [6], in the assay on MT4 [1], with CCRF-CEM [2] and in the assay on MT4 [4] was over 50 µM each time. For the same compound, the 50% cytotoxic concentration (CC50) worked out at 41 µM with CCRF-CEM [3] and 44 µM in the assay on MT4 [5].

With `COC(=O)C(C)NP(=O)(OC[C@@H]1O[C@H](n2cc(C)c(=O)n(CCCn3c(=O)c(C)cn([C@@H]4O[C@H](CO[Si](C)(C)C(C)(C)C)[C@@]5(OS(=O)(=O)C=C5N)[C@H]4O[Si](C)(C)C(C)(C)C)c3=O)c2=O)C[C@H]1O)Oc1ccccc1` (stereo partly specified), the EC50 is over 50 µM in the assay on CCRF-CEM [6], over 50 µM in the assay with MT4 [1], 0.25 µM in the assay on CCRF-CEM [2] and 0.33 µM in the assay with MT4 [4]. Besides, the CC50 with CCRF-CEM [3] is over 250 µM; in the assay on MT4 [5], 31 µM.

For `COC(=O)C(C)NP(=O)(OC[C@@H]1O[C@H](n2cc(C)c(=O)n(CCCn3c(=O)c(C)cn([C@@H]4O[C@H](CO[Si](C)(C)C(C)(C)C)[C@@]5(OS(=O)(=O)C=C5N)[C@H]4O[Si](C)(C)C(C)(C)C)c3=O)c2=O)C[C@H]1N=[N+]=[N-])Oc1ccccc1` (stereo partly specified), the concentration for a half-maximal effect (EC50) is over 250 µM in the assay with CCRF-CEM [6], over 250 µM with MT4 [1], 0.65 µM in the assay on CCRF-CEM [2] and 3.2 µM with MT4 [4]. For the same compound, the CC50 in the assay with CCRF-CEM [3] and in the assay on MT4 [5] was over 250 µM in each case.

For the compound `COC(=O)C(C)NP(=O)(OC[C@H]1C=C[C@@H](n2cc(C)c(=O)n(CCCCCCn3c(=O)c(C)cn([C@@H]4O[C@H](CO[Si](C)(C)C(C)(C)C)[C@@]5(OS(=O)(=O)C=C5N)[C@H]4O[Si](C)(C)C(C)(C)C)c3=O)c2=O)O1)Oc1ccccc1` (stereo partly specified), the concentration giving a half-maximal response (EC50) in the assay with CCRF-CEM [6] was over 50 µM; in the assay with MT4 [1] it was over 50 µM; with CCRF-CEM [2], 0.4 µM; with MT4 [4] it was 0.57 µM. Further, the figures for the half-maximal cytotoxic concentration (CC50) in the assay with CCRF-CEM [3] and in the assay on MT4 [5] were over 250 µM and 37 µM, respectively.

Turning to `Cc1cn([C@@H]2C[C@@H](N=[N+]=[N-])[C@H](CO)O2)c(=O)n(CCOCCn2c(=O)c(C)cn([C@@H]3O[C@H](CO[Si](C)(C)C(C)(C)C)[C@@]4(OS(=O)(=O)C=C4N)[C@H]3O[Si](C)(C)C(C)(C)C)c2=O)c1=O`, the EC50 in the assay with CCRF-CEM [6] was over 50 µM; in the assay with MT4 [1] it was over 250 µM; in the assay on CCRF-CEM [2], 0.18 µM; in the assay on MT4 [4], 0.31 µM. Besides, the 50% cytotoxic concentration (CC50) in the assay on CCRF-CEM [3] and in the assay on MT4 [5] was over 250 µM each time.

In the case of `COC(=O)C(C)NP(=O)(OC[C@H]1C=C[C@@H](n2cc(C)c(=O)n(CCCn3c(=O)c(C)cn([C@@H]4O[C@H](CO[Si](C)(C)C(C)(C)C)[C@@]5(OS(=O)(=O)C=C5N)[C@H]4O[Si](C)(C)C(C)(C)C)c3=O)c2=O)O1)Oc1ccccc1` (stereo partly specified), the concentration giving a half-maximal response (EC50) in the assay on CCRF-CEM [6] turned out to be 15 µM; in the assay on MT4 [1], 26 µM; in the assay on CCRF-CEM [2], 0.17 µM; in the assay on MT4 [4], 0.18 µM. Also, the 50% cytotoxic concentration (CC50) with CCRF-CEM [3] amounted to 123 µM; in the assay with MT4 [5], 28 µM.

For `Cc1cn([C@@H]2O[C@H](CO[Si](C)(C)C(C)(C)C)[C@@]3(OS(=O)(=O)C=C3N)[C@H]2O[Si](C)(C)C(C)(C)C)c(=O)n(CC#CC#CCn2c(=O)c(C)cn([C@H]3O[C@@H](CO[Si](C)(C)C(C)(C)C)[C@]4(OS(=O)(=O)C=C4N)[C@@H]3O[Si](C)(C)C(C)(C)C)c2=O)c1=O`, the EC50 in the assay with CCRF-CEM [6] was over 250 µM; with MT4 [1], over 250 µM; in the assay on CCRF-CEM [2] it was over 50 µM; in the assay on MT4 [4] it was over 50 µM. The CC50 is over 250 µM with CCRF-CEM [3] and 65 µM with MT4 [5].

In the case of `Cc1cn([C@@H]2O[C@H](CO[Si](C)(C)C(C)(C)C)[C@@]3(OS(=O)(=O)C=C3N)[C@H]2O[Si](C)(C)C(C)(C)C)c(=O)n(CC#Cc2cn([C@@H]3C[C@@H](O)[C@H](CO)O3)c(=O)[nH]c2=O)c1=O`, the EC50 is over 10 µM with CCRF-CEM [6], over 10 µM in the assay on MT4 [1], 0.55 µM with CCRF-CEM [2] and 0.44 µM in the assay on MT4 [4]. Further, the half-maximal cytotoxic concentration (CC50) in the assay with CCRF-CEM [3] was found to be 21 µM; in the assay with MT4 [5], 15 µM.

In the case of `Cc1cn([C@@H]2O[C@H](CO[Si](C)(C)C(C)(C)C)[C@@]3(OS(=O)(=O)C=C3N)[C@H]2O[Si](C)(C)C(C)(C)C)c(=O)n(CC#Cc2cn([C@@H]3C=C[C@H](CO)O3)c(=O)[nH]c2=O)c1=O`, the concentration giving a half-maximal response (EC50) in the assay on CCRF-CEM [6] is over 10 µM; in the assay with MT4 [1] it was over 10 µM; in the assay on CCRF-CEM [2], 0.11 µM; with MT4 [4] it was 0.18 µM. In addition, the figures for the 50% cytotoxic concentration (CC50) with CCRF-CEM [3] and in the assay on MT4 [5] were 21 µM and 8 µM, respectively.

For the compound `Cc1cn([C@@H]2C[C@@H](N=[N+]=[N-])[C@H](CO)O2)c(=O)n(C/C=C/Cn2c(=O)c(C)cn([C@@H]3O[C@H](CO[Si](C)(C)C(C)(C)C)[C@@]4(OS(=O)(=O)C=C4N)[C@H]3O[Si](C)(C)C(C)(C)C)c2=O)c1=O`, the EC50 with CCRF-CEM [6] is 57 µM; in the assay with MT4 [1] it was over 250 µM; in the assay with CCRF-CEM [2], 0.34 µM; in the assay on MT4 [4] it was 0.7 µM. Moreover, the half-maximal cytotoxic concentration (CC50) in the assay with CCRF-CEM [3] and in the assay with MT4 [5] was over 250 µM in each case.

`Cc1cn([C@@H]2O[C@H](CO[Si](C)(C)C(C)(C)C)[C@@]3(OS(=O)(=O)C=C3N)[C@H]2O[Si](C)(C)C(C)(C)C)c(=O)n(CC#Cc2cn([C@@H]3C[C@@H](N=[N+]=[N-])[C@H](CO)O3)c(=O)[nH]c2=O)c1=O`: the CC50 with CCRF-CEM [3] was over 250 µM; with MT4 [5] it was 31 µM. In addition, the half-maximal effective concentration (EC50) with MT4 [1] was over 10 µM; in the assay on CCRF-CEM [2] it was 0.2 µM; with MT4 [4] it was 0.33 µM.
